The record followed here is ChEMBL document CHEMBL3763134, “Arylpiperidines as a new class of oxidosqualene cyclase inhibitors” (Eur J Med Chem, 2016).

pIC50: −log10 of the molar value. Activity calls are given as the source filed them. The rule behind the calls is not given here.

Assay [1] concerns the target T1, Lanosterol synthase (Homo sapiens) (UniProt P48449).
T1 sequence (whole entry): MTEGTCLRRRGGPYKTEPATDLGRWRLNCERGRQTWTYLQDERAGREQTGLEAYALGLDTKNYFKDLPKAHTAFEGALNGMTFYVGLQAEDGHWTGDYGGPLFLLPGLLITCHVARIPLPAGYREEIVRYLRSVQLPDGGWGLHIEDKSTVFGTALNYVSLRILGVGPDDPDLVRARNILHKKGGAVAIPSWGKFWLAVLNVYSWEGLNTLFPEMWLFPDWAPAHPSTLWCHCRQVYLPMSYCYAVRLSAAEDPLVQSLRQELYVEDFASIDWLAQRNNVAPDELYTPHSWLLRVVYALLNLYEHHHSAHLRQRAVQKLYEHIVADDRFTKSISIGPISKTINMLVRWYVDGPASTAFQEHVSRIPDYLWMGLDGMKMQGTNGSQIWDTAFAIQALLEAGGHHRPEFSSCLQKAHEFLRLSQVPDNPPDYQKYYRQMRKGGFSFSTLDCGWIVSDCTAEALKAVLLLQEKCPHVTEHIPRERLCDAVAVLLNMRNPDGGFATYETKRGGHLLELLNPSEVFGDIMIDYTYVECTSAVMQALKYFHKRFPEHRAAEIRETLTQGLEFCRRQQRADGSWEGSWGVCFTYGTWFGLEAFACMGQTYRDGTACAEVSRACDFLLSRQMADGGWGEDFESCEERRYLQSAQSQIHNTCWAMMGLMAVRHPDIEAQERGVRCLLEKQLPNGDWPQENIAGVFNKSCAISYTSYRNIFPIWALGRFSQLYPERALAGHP
The assay can be described thus: Inhibition of OSC in human HL60 cells assessed as accumulation of 2,3-oxidosqualene by GC-MS method. The format is cell-based. The conditions noted are these: HL-60. The gist of the method:
(§1)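 Qualitative whole-cell screen: human HL-60 cells incubated with compound, then lysed and extracted; sterol pattern analysed by GC-MS. Enzyme target assigned from characteristic precursor accumulation: 2,3-oxidosqualene for OSC, 7-dehydrocholesterol for dehydrocholesterol reductase.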

The test system of another assay is Saccharomyces cerevisiae. The assay can be described thus: Inhibition of ergosterol biosynthesis in Saccharomyces cerevisiae DSM 1333 at 0.2 to 0.5 times MIC after 48 hrs by GC-MS analysis. The format is functional, organism-based. Summed up:
(§2)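 Whole-cell sterol-pattern assay analogous to the cholesterol one, run on S. cerevisiae, Yarrowia lipolytica and Candida glabrata; accumulation of precursor sterols and cellular ergosterol content followed.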

The subject of another assay is Nakaseomyces glabratus. Kind of assay: Inhibition of ergosterol biosynthesis in Candida glabrata DSM 11226 at 0.2 to 0.5 times MIC after 48 hrs by GC-MS analysis. The format is functional, organism-based. The gist of the method: as §2
A short description of assay [2]: Cytotoxicity against human HL60 cells after 24 hrs by MTT assay. In kind it is cell-based. The conditions noted are these: HL-60, 24 h. Summed up: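 MTT assay on human leukaemia HL-60 cells, following Mosmann; cisplatin as reference; triplicate experiments.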
In general terms: Tetrazolium assays rely on reduction of a dye to a coloured formazan, in cell work by metabolically active cells.

The next assay relates to Yarrowia lipolytica. Kind of assay: Inhibition of ergosterol biosynthesis in Yarrowia lipolytica DSM 1345 at 0.2 to 0.5 times MIC after 48 hrs by GC-MS analysis. In kind it is functional, organism-based. Summed up:
as §2

The nature of assay [3]: Inhibition of Trypanosoma cruzi OSC expressed in recombinant Saccharomyces cerevisiae SMY8 using [14C]-(3S)-2,3-oxidosqualene as substrate. The gist of the method: (§3)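 Homogenates of yeast cultures (SMY8 expressing human or T. cruzi OSC; wild-type S. cerevisiae FL100) incubated with radiolabelled 2,3-oxidosqualene at increasing inhibitor concentrations; IC50 as mean of two separate experiments, each in duplicate.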

Assay [4] can be described thus: Inhibition of Saccharomyces cerevisiae FL100 wild type OSC using [14C]-(3S)-2,3-oxidosqualene as substrate. Summed up: as §3
A further assay concerns the target T2, Lanosterol synthase (Homo sapiens, UniProt P48449).
T2 sequence (P48449 whole entry): T1 sequence (whole entry)
The assay can be described thus: Inhibition of human OSC expressed in recombinant Saccharomyces cerevisiae SMY8 using [14C]-(3S)-2,3-oxidosqualene as substrate. Summed up: as §3

The test system of the next assay is HL-60. Kind of assay: Inhibition of total cholesterol biosynthesis in human HL60 cells assessed as incorporation of 2-13C-acetate by GC-MS analysis. The format is functional, cell-based. Summed up: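 HL-60 cells incubated with inhibitor in presence of 2-13C-acetate; newly made 13C-labelled cholesterol distinguished from unlabelled pre-existing cholesterol by GC-MS after extraction; IC50 for total cholesterol biosynthesis derived; triplicate experiments.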

Assay [5] in a line: Inhibition of Saccharomyces cerevisiae OSC expressed in recombinant Saccharomyces cerevisiae SMY8 using [14C]-(3S)-2,3-oxidosqualene as substrate.
In assay [6] the target is T3, 7-dehydrocholesterol reductase (Homo sapiens) (UniProt Q9UBM7).
T3 sequence (whole entry): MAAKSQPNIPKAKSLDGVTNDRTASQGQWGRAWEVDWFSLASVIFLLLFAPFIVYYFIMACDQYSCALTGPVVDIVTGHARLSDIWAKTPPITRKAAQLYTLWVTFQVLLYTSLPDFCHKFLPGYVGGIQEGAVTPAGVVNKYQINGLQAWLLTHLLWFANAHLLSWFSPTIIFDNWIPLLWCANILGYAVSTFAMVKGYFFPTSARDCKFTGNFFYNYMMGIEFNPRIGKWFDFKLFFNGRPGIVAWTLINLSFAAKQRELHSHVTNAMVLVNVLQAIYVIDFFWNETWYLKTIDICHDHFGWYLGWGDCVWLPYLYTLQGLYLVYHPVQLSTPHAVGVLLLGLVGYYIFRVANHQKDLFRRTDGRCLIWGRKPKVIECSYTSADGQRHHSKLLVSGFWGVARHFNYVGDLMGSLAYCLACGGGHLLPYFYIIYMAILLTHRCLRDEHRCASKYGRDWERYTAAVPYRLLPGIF
Kind of assay: Inhibition of 7-dehydrocholesterol reductase in human HL60 cells assessed as accumulation of 7-dehydrocholesterol by GC-MS method. In kind it is cell-based. The conditions noted are these: HL-60. Summed up:
as §1

In the case of `CN1CCC=C(c2ccc(CN(C)CCCc3ccccc3)cc2)C1`, the inhibition result in assay [1] was “Active”. Also, the inhibition result with Saccharomyces cerevisiae, in the assay with Nakaseomyces glabratus and in the assay on Yarrowia lipolytica was “inactive” in each case. The pIC50 in assay [2] is below 4.30.

Consider `CN1CCC=C(c2ccc(CN(C)Cc3ccc4ccccc4c3)cc2)C1`, for which the pIC50 is below 5.00 in assay [3]; below 5.00 in assay [4]; below 5.00 at Lanosterol synthase; below 4.30 in assay [2]; 6.43 in the assay with HL-60. For the same compound, in assay [1], the inhibition entry is “Active”. Further, the inhibition entry in the assay on Saccharomyces cerevisiae, in the assay with Nakaseomyces glabratus and in the assay with Yarrowia lipolytica was “inactive” each time.

On to `CC(C)CCN(C)Cc1ccc(C2=CCCN(C)C2)cc1`, for which, in [2], the pIC50 was below 4.30.

For `CN1CCC=C(c2ccc(CN(C)Cc3ccc([N+](=O)[O-])cc3)cc2)C1`, the inhibition result in assay [1] was “Active”. Further, the inhibition result with Saccharomyces cerevisiae, in the assay on Nakaseomyces glabratus and in the assay with Yarrowia lipolytica was “inactive” in each case. In addition, the pIC50 in assay [2] is 4.55; with HL-60, 5.64.

The compound `CC(C)CN(C)Cc1ccc(C2=CCCN(C)C2)cc1` had a pIC50 in assay [2] below 4.30.

Turning to `CC(C)CCCN(C)Cc1ccc(C2CCCN(C)C2)cc1` (racemic), the pIC50 in assay [2] is below 4.30.

In turn, `CN1CCC=C(c2ccc(CN(C)Cc3ccccc3)cc2)C1` showed a pIC50 in assay [2] below 4.30.

With `CN(CCCc1ccccc1)Cc1ccc(C2CCCN(C)C2)cc1` (racemic), the inhibition result in assay [1] is “Active”. Moreover, the pIC50 in [2] was below 4.30.

In [2], `CC(C)CN(C)Cc1ccc(C2CCCN(C)C2)cc1` (racemic) showed a pIC50 below 4.30.

Take `CN(Cc1ccc(Cl)cc1)Cc1ccc(C2CCCN(C)C2)cc1` (configuration not stated): the pIC50 in assay [3] was below 5.00; in assay [4] it was below 5.00; on Lanosterol synthase it was 5.69; in assay [2] it was below 4.30; with HL-60, 5.89. In addition, in assay [1], the inhibition entry is “Active”.

As to `CN(C/C=C/c1ccccc1)Cc1ccc(C2CCCN(C)C2)cc1` (configuration not stated), the pIC50 in assay [3] is below 5.00; in [4], below 5.00; on Lanosterol synthase, 5.69; in assay [2] it was below 4.30; with HL-60, 5.96. Further, the inhibition entry in assay [1] is “Active”.

Turning to `CN1CCCC(c2ccc3c(c2)CCC3N(C)Cc2ccc(Cl)cc2)C1` (racemic), the pIC50 was below 5.00 in assay [3]; below 5.00 in [4]; 5.37 at Lanosterol synthase; below 4.30 in assay [2]; 6.85 in the assay with HL-60. For the same compound, in [1], the inhibition result is “Active”. For the same compound, the inhibition entry in the assay on Saccharomyces cerevisiae, with Nakaseomyces glabratus and with Yarrowia lipolytica was “inactive” each time.

As to `CN1CCC=C(c2ccc(CN(C)Cc3ccc(Cl)cc3)cc2)C1`, the pIC50 was below 5.00 in [3]; 5.20 in [4]; 5.60 on Lanosterol synthase; below 4.30 in [2]; 5.67 in the assay with HL-60. In addition, the inhibition entry in assay [1] is “Active”. Moreover, the inhibition entry in the assay on Saccharomyces cerevisiae, with Nakaseomyces glabratus and in the assay on Yarrowia lipolytica was “inactive” throughout.

As to `CN1CCC(c2ccc(CN(C)Cc3ccc(Cl)cc3)cc2)CC1`, the pIC50 was below 5.00 in assay [3]; 5.32 in assay [4]; 6.29 at Lanosterol synthase; below 4.30 in [2]; 6.59 in the assay with HL-60. Moreover, the inhibition entry in assay [1] was “Active”. Besides, the inhibition entry with Saccharomyces cerevisiae, in the assay on Nakaseomyces glabratus and with Yarrowia lipolytica was “inactive” throughout.

For the compound `CN1CCC=C(c2ccc(CN(C)C/C=C/c3ccccc3)cc2)C1`, the negative logarithm of the IC50 (pIC50) in [3] is below 5.00; in assay [4], below 5.00; at Lanosterol synthase, 5.28; in assay [2], below 4.30; in the assay with HL-60, 6.17. The inhibition result in assay [1] was “Active”. For the same compound, the inhibition entry with Saccharomyces cerevisiae, in the assay with Nakaseomyces glabratus and with Yarrowia lipolytica was “inactive” in each case.

In assay [2], `CC(C)CCCN(C)Cc1ccc(C2=CCCN(C)C2)cc1` had a negative-log IC50 (pIC50) below 4.30.

For the compound `CN1CCC=C(c2ccc(CN(C)C/C=C/c3ccc([N+](=O)[O-])cc3)cc2)C1`, the inhibition entry in assay [1] is “Active”. Further, the inhibition result with Saccharomyces cerevisiae, in the assay with Nakaseomyces glabratus and in the assay with Yarrowia lipolytica was “inactive” each time. In addition, the pIC50 in assay [2] is below 4.30; in the assay with HL-60 it was 5.89.

In [2], `CC(C)CCN(C)Cc1ccc(C2CCCN(C)C2)cc1` (racemic) gave a pIC50 below 4.30.

As to `CN(C)Cc1ccc([C@H]2CC[C@H](N(C)C(=O)c3ccc(Cl)cc3)CC2)cc1`, the inhibition result in assay [1] is “Active”. For the same compound, the results for the pIC50 (in [2]; with HL-60) were below 4.30 and 6.51, respectively.

Regarding `COc1ccc(CN(C)Cc2ccc(C3=CCCN(C)C3)cc2)cc1`, the pIC50 in assay [2] was below 4.30.

Consider `C=CCN(C)CCCCCCOc1ccc(C(=O)c2ccc(Br)cc2)c(F)c1`, for which the inhibition result in [1] is “Active”. In addition, the results for the pIC50 (in assay [2]; with HL-60; in [5]) were 5.10, 7.04 and 6.05, respectively.

In the case of `CN(C/C=C/c1ccccc1)Cc1ccc(-c2cccnc2)cc1`, the pIC50 in assay [2] is 4.36.

As to `COC(=O)c1ccc(CN(C)Cc2ccc(C3=CCCN(C)C3)cc2)cc1`, in assay [2], the negative logarithm of the IC50 (pIC50) is below 4.30.

Take `CN(Cc1ccc(C2CCCN(C)C2)cc1)Cc1ccc2ccccc2c1` (racemic): the pIC50 is below 5.00 in assay [3]; below 5.00 in assay [4]; 5.07 at Lanosterol synthase; 4.40 in assay [2]; 5.88 in the assay on HL-60. In addition, the inhibition result in assay [1] was “Active”.

For `CN(Cc1ccc(Cl)cc1)Cc1cn(C2CCCN(C)C2)nn1` (racemic), the inhibition entry in assay [6] is “Active”. In [2], this compound showed a pIC50 below 4.30.

`CN(Cc1ccc(Cl)cc1)Cc1ccc(-c2cccnc2)cc1` showed a negative-log IC50 (pIC50) in [2] of 4.68.

Broadly, the pIC50 is −log10 of the IC50, conventionally taken in molar units.
